The target in this experiment is Estrogen receptor (Ovis aries) (UniProt P49885+Q9TU15). In words: The ratio of association constant for estrogen receptor using [3H]estradiol as a tracer, relative to estradiol. Format: protein assay. Summed up: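 Competitive binding: lamb uterine cytosol supplied estrogen receptor, [3H]estradiol served as tracer, and free tracer was removed from bound by charcoal-dextran adsorption. Relative association constants were expressed against estradiol set at 100.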

On to `CC[C@H](c1ccc(O)cc1)[C@@H](CC(C)=O)c1ccc(O)cc1`, for which the RAC amounted to 21. The same measure for `CCC(c1ccc(O)cc1)C(CCBr)c1ccc(O)cc1` (centres undefined): 71; for `CC[C@H](c1ccc(O)cc1)[C@@H](CC(=O)OC)c1ccc(O)cc1`: 19; for `CC[C@H](c1ccc(O)cc1)[C@@H](C)c1ccc(O)cc1`: 137. The result for `CCCCCOC(=O)CC(c1ccc(O)cc1)C(CC)c1ccc(O)cc1` (centres undefined) reads 3.8; that for `CC[C@H](c1ccc(O)cc1)[C@@H](C(C)=O)c1ccc(O)cc1`, 58; that for `CCC(c1ccc(O)cc1)C(CCO)c1ccc(O)cc1` (centres undefined), 15. The same measure for `CCCCCNC(=O)[C@@H](c1ccc(O)cc1)[C@H](CC)c1ccc(O)cc1`: 0.29; for `CCC(c1ccc(O)cc1)C(CCF)c1ccc(O)cc1` (centres undefined): 129; for `CCC(c1ccc(O)cc1)C(C(=O)OC)c1ccc(O)cc1` (centres undefined): 70. For `CC[C@H](c1ccc(O)cc1)[C@@H](CI)c1ccc(O)cc1`, the RAC came to 127. The same measure for `CC[C@H](c1ccc(O)cc1)[C@@H](C(N)=O)c1ccc(O)cc1`: 0.2; for `CC[C@H](c1ccc(O)cc1)[C@@H](CF)c1ccc(O)cc1`: 129. `CCCCCNC(=O)C[C@@H](c1ccc(O)cc1)[C@H](CC)c1ccc(O)cc1`: the RAC was determined as 0.15. The result for `CC[C@H](c1ccc(O)cc1)[C@@H](CO)c1ccc(O)cc1` reads 8.9; that for `CC[C@H](c1ccc(O)cc1)[C@@H](C(=O)C[N+]#N)c1ccc(O)cc1`, 10.9; that for `CC[C@H](c1ccc(O)cc1)[C@@H](CBr)c1ccc(O)cc1`, 150. The result for `CC[C@H](c1ccc(O)cc1)[C@@H](CC)c1ccc(O)cc1` reads 300; that for `CCCCC(=O)[C@@H](c1ccc(O)cc1)[C@H](CC)c1ccc(O)cc1`, 81. The same measure for `CCCCCOC(=O)C(c1ccc(O)cc1)C(CC)c1ccc(O)cc1` (centres undefined): 61. `CCCCC(=O)C[C@@H](c1ccc(O)cc1)[C@H](CC)c1ccc(O)cc1`: the RAC was found to be 9.4.

For `CCC(c1ccc(O)cc1)C(CCI)c1ccc(O)cc1` (centres undefined), the RAC came to 60. The same measure for `CC[C@H](c1ccc(O)cc1)[C@@H](CC(=O)C[N+]#N)c1ccc(O)cc1`: 2.8; for `CC[C@H](c1ccc(O)cc1)[C@@H](CC(N)=O)c1ccc(O)cc1`: 0.09.

Source of the values: ChEMBL document CHEMBL1121965, “Nonsteroidal estrogens: synthesis and estrogen receptor binding affinity of derivatives of (3R*,4S*)-3,4-bis(4-hydroxyphenyl)hexane (hexestrol) and (2R*,3S*)-2,3-bis(4-hydroxyphenyl)pentane (norhexestrol) functionalized on the side chain” (J Med Chem, 1982).
